Assay results as given in ChEMBL document CHEMBL1275598, “In vitro activity of ceftaroline against community-associated methicillin-resistant, vancomycin-intermediate, vancomycin-resistant, and daptomycin-nonsusceptible Staphylococcus aureus isolates” (2010).

Legend:
Staphylococcus aureus [1] = experiment: Antimicrobial activity against vancomycin intermediate Staphylococcus aureus NRS-68 expressing SCCmec type 2 element by microdilution method in presence of 50 mg/L calcium; type: functional
Procedure, shortened: (§1)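 Daptomycin MIC by CLSI broth microdilution in cation-adjusted Mueller-Hinton broth, supplemented with calcium to a final 50 mg/liter. Read visually as the lowest concentration with no visible growth. ATCC 29213 and E. faecalis ATCC 29212 served as controls. CA-MRSA and DNSSA isolates came from patients at the study hospital; VISA isolates came from NARSA.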

Staphylococcus aureus [2] = experiment: Bactericidal activity against vancomycin-resistant Staphylococcus aureus assessed as antibiotic concentration that reduced the number of viable cells by =>99.9% by colony count method in presence of 50 mg/L calcium; type: functional
Procedure, shortened: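 MBC per CLSI following microdilution in cation-adjusted Mueller-Hinton broth with calcium added to 50 mg/liter final. Defined as the concentration giving ≥99.9% reduction in viable cells, judged from colony counts of the growth control well against Pearson rejection-value tables.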

Staphylococcus aureus [3] = experiment: Antimicrobial activity against vancomycin resistant Staphylococcus aureus VRS-4 expressing SCCmec type 4 element by microdilution method in presence of 50 mg/L calcium
Staphylococcus aureus [4] = experiment: Antimicrobial activity against vancomycin-resistant Staphylococcus aureus by microdilution method in presence of 50 mg/L calcium; type: functional
Procedure, shortened: (§2)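 Broth microdilution per CLSI in cation-adjusted Mueller-Hinton broth supplemented with calcium to 50 mg/liter final. Antibiotic powders were reconstituted per CLSI. The MIC was read visually as the lowest drug concentration with no visible growth. S. aureus ATCC 29213 and E. faecalis ATCC 29212 served as control strains.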

Staphylococcus aureus [5] = experiment: Antimicrobial activity against vancomycin intermediate Staphylococcus aureus NRS-118 expressing SCCmec type 1 element by microdilution method in presence of 50 mg/L calcium; type: functional; procedure, shortened: as §1
Staphylococcus aureus [6] = experiment: Antimicrobial activity against vancomycin intermediate Staphylococcus aureus NRS-76 expressing SCCmec type 2 element by microdilution method in presence of 50 mg/L calcium; type: functional; procedure, shortened: as §2
Staphylococcus aureus [7] = experiment: Antimicrobial activity against vancomycin intermediate Staphylococcus aureus NRS-402 expressing SCCmec type 2 element by microdilution method in presence of 50 mg/L calcium; type: functional; procedure, shortened: as §1
Staphylococcus aureus [8] = experiment: Antimicrobial activity against vancomycin resistant Staphylococcus aureus VRS-8 expressing SCCmec element by microdilution method in presence of 50 mg/L calcium
Staphylococcus aureus [9] = experiment: Antimicrobial activity against daptomycin-nonsusceptible Staphylococcus aureus assessed as susceptible isolates by microdilution method in presence of 50 mg/L calcium; type: functional
Procedure, shortened: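 Broth microdilution MIC per CLSI in cation-adjusted Mueller-Hinton broth, with calcium added to a final 50 mg/liter for daptomycin testing. MIC is the lowest drug concentration with no visible growth, read by eye. Percent susceptible was assigned from CLSI breakpoints. S. aureus ATCC 29213 and E. faecalis ATCC 29212 served as control strains.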

Staphylococcus aureus [10] = experiment: Antimicrobial activity against vancomycin intermediate Staphylococcus aureus NRS-23 expressing SCCmec type 2 element by microdilution method in presence of 50 mg/L calcium; type: functional; procedure, shortened: as §1
Staphylococcus aureus [11] = experiment: Antimicrobial activity against vancomycin intermediate Staphylococcus aureus NRS-74 expressing SCCmec type 2 element by microdilution method in presence of 50 mg/L calcium; type: functional; procedure, shortened: as §2
Staphylococcus aureus [12] = experiment: Antimicrobial activity against vancomycin intermediate Staphylococcus aureus NRS-22 expressing SCCmec type 2 element by microdilution method in presence of 50 mg/L calcium; type: functional; procedure, shortened: as §1

## CCCCCCCCCC(=O)N[C@@H](Cc1c[nH]c2ccccc12)C(=O)N[C@H](CC(N)=O)C(=O)N[C@@H](CC(=O)O)C(=O)N[C@@H]1C(=O)NCC(=O)N[C@@H](CCCN)C(=O)N[C@@H](CC(=O)O)C(=O)N[C@H](C)C(=O)N[C@@H](CC(=O)O)C(=O)NCC(=O)N[C@H](CO)C(=O)N[C@@H]([C@H](C)CC(=O)O)C(=O)N[C@@H](CC(=O)c2ccccc2N)C(=O)O[C@@H]1C
Staphylococcus aureus [1]
  MIC: 1 µg/mL
Staphylococcus aureus [2]
  MBC50: 1 µg/mL
  MBC90: 1 µg/mL
Staphylococcus aureus [2]; Staphylococcus aureus
  MBC: 0.5 µg/mL
Staphylococcus aureus [3]
  MIC: 0.5 µg/mL
Staphylococcus aureus [4]
  MIC: 0.5 µg/mL
  MIC50: 0.5 µg/mL
  MIC90: 1 µg/mL
Staphylococcus aureus [5]
  MIC: 4 µg/mL
Staphylococcus aureus [6]
  MIC: 2 µg/mL
Staphylococcus aureus [7]
  MIC: 8 µg/mL
Staphylococcus aureus [8]
  MIC: 0.5 µg/mL
Staphylococcus aureus [9]
  Activity: 0%
Staphylococcus aureus [10]
  MIC: 2 µg/mL
Staphylococcus aureus [11]
  MIC: 4 µg/mL
Staphylococcus aureus [12]
  MIC: 2 µg/mL
